ChEMBL document CHEMBL1926572, “Synthesis and evaluation of the substrate activity of C-6 substituted purine ribosides with E. coli purine nucleoside phosphorylase: palladium mediated cross-coupling of organozinc halides with 6-chloropurine nucleosides” (Eur J Med Chem, 2012)
Activity calls are given as the source filed them. No cut-off for these calls is given here.

Key:
Escherichia coli = assay: Activity of Escherichia coli PNP assessed per mg of protein at 100 uM by UV spectrometric analysis
Method in brief: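 Samples taken at several times; substrate and product resolved by C-18 HPLC (5–50% acetonitrile gradient, NH₄H₂PO₄ pH 4.5) with UV detection. Rate in nmoles/mg/h; mean of at least 2 measurements.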

CCRF-CEM = assay: Cytotoxicity against human CCRF-CEM cells after 72 hrs by coulter counting; type: functional, cell-based
CAKI-1 = assay: Cytotoxicity against human Caki1 cells assessed as cell viability after 72 hrs by sulforhodamine B assay; type: functional, cell-based; settings: CAKI-1, 72 h
Method in brief: (§1)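 Cells plated and kept at 37 °C with a range of compound concentrations for 72 h of continuous exposure; viability by sulforhodamine B staining, absorbance at 570 nm; concentration inhibiting growth by 50% determined from a single experiment.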

Mus musculus [1] = assay: Toxicity in nude mouse xenografted with human NCI-H23 cells assessed as decrease in body weight at 75 mg/kg, ip qd for 9 consecutive days; type: organism-based; design: dose 75 mg/kg, route intraperitoneal; scale not given: the % may be the effect or the level left; settings: in vivo
Method in brief: (§2)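 NCI-H23 tumors grown on the flanks of nude mice; once tumors were about 200 mg, animals received 33, 50 or 75 mg/kg ip daily for 9 consecutive days; tumor growth and body weight followed.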

SNB-7 = assay: Cytotoxicity against human SNB7 cells assessed as cell viability after 72 hrs by sulforhodamine B assay; type: functional, cell-based; settings: SNB-7, 72 h; method in brief: as §1
PC-3 = assay: Cytotoxicity against human PC3 cells assessed as cell viability after 72 hrs by sulforhodamine B assay; type: functional, cell-based; settings: PC-3, 72 h; method in brief: as §1
DLD-1 = assay: Cytotoxicity against human DLD1 cells assessed as cell viability after 72 hrs by sulforhodamine B assay; type: functional, cell-based; settings: DLD-1, 72 h; method in brief: as §1
NCI-H23 [2] = assay: Antitumor activity against human NCI-H23 cells xenografted in nude mouse assessed as tumor growth inhibition at 33 to 75 mg/kg, ip qd for 9 consecutive days; type: functional, organism-based; method in brief: as §2
NCI-H23 [3] = assay: Antitumor activity against human NCI-H23 cells xenografted in nude mouse assessed as tumor growth inhibition at maximum tolerated dose, ip qd for 9 consecutive days; type: functional, organism-based; method in brief: as §2
LOX IMVI = assay: Cytotoxicity against human LOXIMVI cells assessed as cell viability after 72 hrs by sulforhodamine B assay; type: functional, cell-based; method in brief: as §1
ZR-75-1 = assay: Cytotoxicity against human ZR-75-1 cells assessed as cell viability after 72 hrs by sulforhodamine B assay; type: functional, cell-based; settings: ZR-75-1, 72 h; method in brief: as §1
NCI-H23 [4] = assay: Cytotoxicity against human NCI-H23 cells assessed as cell viability after 72 hrs by sulforhodamine B assay; type: functional, cell-based; settings: NCI-H23, 72 h; method in brief: as §1
Mus musculus [5] = assay: Toxicity in nude mouse xenografted with human NCI-H23 cells assessed as mortality at 75 mg/kg, ip qd for 9 consecutive days; type: organism-based; design: dose 75 mg/kg, route intraperitoneal; settings: in vivo
Method in brief: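 NCI-H23 tumours grown subcutaneously on the flanks of nude mice. Dosing began once tumours reached about 200 mg: 33, 50 or 75 mg/kg given ip once daily for 9 consecutive days. Tumour growth, deaths and body-weight loss were recorded.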

In the case of Cc1ncnc2c1ncn2[C@@H]1O[C@H](CO)[C@@H](O)[C@H]1O, the Activity (Escherichia coli) is reported as 84000 nmol/h and the IC50 (CCRF-CEM) is reported as 0.02 µM.
OC[C@H]1O[C@@H](n2cnc3c(C4CCCC4)ncnc32)[C@H](O)[C@@H]1O gave an Activity (Escherichia coli) of 42000 nmol/h and an IC50 (CCRF-CEM) of 16 µM.
For Nc1nc(F)nc2c1ncn2[C@@H]1O[C@H](CO)[C@@H](O)[C@@H]1O, the Activity (Escherichia coli) was 1300 nmol/h.
For OC[C@H]1O[C@@H](n2cnc3c(C4CCC4)ncnc32)[C@H](O)[C@@H]1O, the Activity (Escherichia coli) was 63000 nmol/h and the IC50 (CCRF-CEM) was 7 µM.
For Nc1ncnc2c1ncn2[C@@H]1O[C@H](CO)[C@@H](O)[C@H]1O, the Activity (Escherichia coli) was 398000 nmol/h.
With Cc1ncnc2c1ncn2[C@@H]1O[C@H](CO)[C@@H](O)[C@@H]1O the Activity (Escherichia coli) was 14 nmol/h and the IC50 (CCRF-CEM) was greater than 130 µM.
In the case of OC[C@H]1O[C@@H](n2cnc3c(-c4cccs4)ncnc32)[C@H](O)[C@@H]1O, the IC50 (CAKI-1) is reported as 30 µM, the Activity (Mus musculus [1]) is reported as 14% and the IC50 (SNB-7) is reported as 10 µM. The IC50 (PC-3) was 0.9 µM, the IC50 (DLD-1) was 0.9 µM and the “growth inhibition (GI)” value (NCI-H23 [2]) was “inactive”. For the same compound, the “growth inhibition (GI)” value (NCI-H23 [3]) was “inactive”, the Activity (Escherichia coli) was 9900 nmol/h and the IC50 (LOX IMVI) was 0.3 µM. The IC50 (ZR-75-1) was 0.3 µM, the IC50 (NCI-H23 [4]) was 0.6 µM and the IC50 (CCRF-CEM) was 0.09 µM.
In the case of CCc1ncnc2c1ncn2[C@@H]1O[C@H](CO)[C@@H](O)[C@H]1O, the Activity (Escherichia coli) is reported as 69000 nmol/h and the IC50 (CCRF-CEM) is reported as 0.72 µM.
With Cc1ncnc2c1ncn2[C@H]1C[C@H](O)[C@@H](CO)O1 the Activity (Escherichia coli) was 461000 nmol/h.
With CCCc1ncnc2c1ncn2[C@@H]1O[C@H](CO)[C@@H](O)[C@H]1O the Activity (Escherichia coli) was 72000 nmol/h and the IC50 (CCRF-CEM) was 6.8 µM.
CC(C)Cc1ncnc2c1ncn2[C@@H]1O[C@H](CO)[C@@H](O)[C@H]1O gave an Activity (Escherichia coli) of 79000 nmol/h and an IC50 (CCRF-CEM) greater than 130 µM.
With OC[C@H]1O[C@@H](n2cnc3c(-c4ccccc4)ncnc32)[C@H](O)[C@@H]1O the IC50 (CAKI-1) was 31 µM, the IC50 (SNB-7) was 31 µM and the IC50 (PC-3) was 1.2 µM. The IC50 (DLD-1) was 6 µM, the Activity (Escherichia coli) was 21000 nmol/h and the IC50 (LOX IMVI) was 6.2 µM. For the same compound, the IC50 (ZR-75-1) was 1.2 µM, the IC50 (NCI-H23 [4]) was 1.2 µM and the IC50 (CCRF-CEM) was 0.62 µM.
OC[C@H]1O[C@@H](n2cnc3c(C4CC4)ncnc32)[C@H](O)[C@@H]1O was tested, and the IC50 (CAKI-1) was greater than 200 µM, the IC50 (SNB-7) was 33 µM and the IC50 (PC-3) was 67 µM. For the same compound, the IC50 (DLD-1) was 170 µM, the “growth inhibition (GI)” value (NCI-H23 [2]) was “inactive” and the “growth inhibition (GI)” value (NCI-H23 [3]) was “inactive”. The Activity (Escherichia coli) was 51000 nmol/h, the IC50 (LOX IMVI) was greater than 200 µM and the Activity (Mus musculus [5]) was “Toxic”. For the same compound, the IC50 (ZR-75-1) was 23 µM, the IC50 (NCI-H23 [4]) was 1 µM and the IC50 (CCRF-CEM) was 1 µM.
CCCCc1ncnc2c1ncn2[C@@H]1O[C@H](CO)[C@@H](O)[C@H]1O gave an Activity (Escherichia coli) of 86000 nmol/h and an IC50 (CCRF-CEM) of 49 µM.
